Experimental data from ChEMBL document CHEMBL3865824, “New (E)-1-alkyl-1H-benzo[d]imidazol-2-yl)methylene)indolin-2-ones: Synthesis, in vitro cytotoxicity evaluation and apoptosis inducing studies” (Eur J Med Chem, 2016).
Activity calls are given as the source filed them. No cut-off for these calls is given here.

How the values were obtained:
[1] = Cell cycle arrest in human MDA-MB-231 cells assessed as accumulation at G2/M phase at 1 uM after 24 hrs by propidium iodide staining based FACS analysis (reference value: 26 %); format: functional
How it was run: (§1)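 MDA-MB-231 at 1×10^6 cells/well treated with 1, 2 or 4 µM for 24 h, with a DMSO control. Cells harvested by trypsin, washed with PBS and fixed in 70% ethanol for 30 min at 4 °C. Stained 15 min at room temperature in the dark with PI buffer containing Triton X and DNase-free RNase A. Analysed by flow cytometry; G0/G1, S and G2/M fractions quantified.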

[2] = Selectivity ratio of IC50 for human MCF10A cells to IC50 for human DU145 cells; format: ADME, cell-based, MCF-10A; conditions: MCF10A cells versus DU145 cells, read-out: Ratio IC50
MDA-MB-231 [3] = assay: Inhibition of F-actin polymerization in human MDA-MB-231 cells assessed as decrease in protein extension at 1 to 4 uM after 12 hrs by rhodamine-phalloidin/hoechst […]-dual staining based confocal microscopic analysis; format: cell-based
How it was run: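 MDA-MB-231 cells (1×10^6/well) were grown on coverslips for 24 h, then exposed 12 h to 1, 2 and 4 μM. After a PBS wash and fixation in 4% paraformaldehyde, F-actin was stained with rhodamine-phalloidin and nuclei with Hoechst […]. Slides were mounted in anti-fade reagent and imaged by confocal microscopy (20× objective).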

[4] = Cell cycle arrest in human MDA-MB-231 cells assessed as accumulation at G0/G1 phase at 1 uM after 24 hrs by propidium iodide staining based FACS analysis (reference value: 50.4 %); format: functional; how it was run: as §1
[5] = Cell cycle arrest in human MDA-MB-231 cells assessed as accumulation at S phase at 2 uM after 24 hrs by propidium iodide staining based FACS analysis (reference value: 24.6 %); format: functional; how it was run: as §1
MDA-MB-231 [6] = assay: Induction of apoptosis in human MDA-MB-231 cells assessed as formation of condensed chromatin at 1 uM after 24 hrs by AO/EB-dual staining based fluorescent microscopic analysis; format: functional, cell-based
How it was run: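 MDA-MB-231 plated at 1×10^6 cells/mL and treated at 1, 2 or 4 µM, with a DMSO control. Incubation time is given as 48 h in the methods and 24 h in the figure legend. AO and EB added at 10 µg/mL each. Cells viewed within 10 min by fluorescence microscopy (excitation 488 nm, emission 550 nm) at 200×.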

MDA-MB-231 [7] = assay: Induction of apoptosis in human MDA-MB-231 cells assessed as formation of horse-shoe shaped nuclei at 1 to 4 uM after 24 hrs by DAPI dye-based fluorescent microscopic analysis; format: functional, cell-based
How it was run: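 MDA-MB-231 grown at 1×10^6 cells/well in 6-well plates and treated at 1.0, 2.0 or 4.0 µM for 24 h, with untreated controls. Cells washed twice with PBS, fixed in 4% paraformaldehyde and stained with 10 µg/mL DAPI. Nuclei examined by fluorescence microscopy (excitation 359 nm, emission 461 nm) at 200×.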

MDA-MB-231 [8] = assay: Induction of apoptosis in human MDA-MB-231 cells assessed as loss of mitochondrial membrane potential after 24 hrs by rhodamine-123 -based spectrofluorometric analysis; format: functional, cell-based
How it was run: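 MDA-MB-231 seeded at 5×10^5 cells/mL and allowed to adhere overnight, then treated at 1, 2 or 4 µM for 24 h. Cells collected by trypsin, washed, and stained with rhodamine-123 (10 µg/mL) in PBS for 30 min at room temperature. Cells washed twice and fluorescence read at excitation 480 nm, emission 530 nm. Mean ± SD of three independent experiments in triplicate.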

MDA-MB-231 [9] = assay: Induction of apoptosis in human MDA-MB-231 cells assessed as loss of mitochondrial membrane potential at 4 uM after 24 hrs by rhodamine-123 -based spectrofluorometric analysis relative to control; format: functional
How it was run: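 MDA-MB-231 cells were plated at 5×10^5 cells/mL in 6-well plates, left to adhere overnight, then treated 24 h at 1, 2 and 4 μM. Cells were trypsinized, washed in PBS and loaded with rhodamine-123 (10 μg/mL) in PBS for 30 min at room temperature. After two PBS washes, fluorescence was read by spectrofluorometer (ex 480/em 530 nm). Loss is expressed against control; three independent experiments in triplicate.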

MDA-MB-231 [10] = assay: Induction of superoxide production in human MDA-MB-231 cells after 48 hrs by mitoSOX red-probe based fluorescent microscopic analysis; format: functional, cell-based
How it was run: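 Cells were seeded at 1×10^5/well in 24-well plates and left to adhere overnight, then treated at different concentrations (methods: medium removed after 24 h; legend: 48 h treatment). After a PBS wash, cells were loaded with MitoSOX Red in HBSS for 15 min at 37 °C, washed three times with PBS and imaged by fluorescence microscopy against DMSO control.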

MDA-MB-231 [11] = assay: Induction of apoptosis in human MDA-MB-231 cells assessed as increase in Bax expression after 24 hrs by Western blot analysis; format: functional, cell-based
How it was run: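 MDA-MB-231 treated at 1, 2 or 4 µM for 24 h. Whole-cell extracts prepared in RIPA buffer. Blots probed with rabbit anti-caspase-3, anti-Bcl2 and anti-β-actin (1:1000) and anti-Bax (1:500), then HRP secondaries and ECL detection. Membranes stripped and reprobed. Bands quantified by densitometry as fold change versus control. Mean ± SEM, n=3.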

MDA-MB-231 [12] = assay: Induction of apoptosis in human MDA-MB-231 cells assessed as early apoptotic cells at 1 uM after 24 hrs by Annexin V-FITC/propidium iodide-staining based FACS analysis (reference value: 4.1 %); format: functional
MDA-MB-231 [13] = assay: Induction of apoptosis in human MDA-MB-231 cells assessed as necrotic cells at 1 uM after 24 hrs by Annexin V-FITC/propidium iodide-staining based FACS analysis (reference value: 2.8 %); format: functional
MDA-MB-231 [14] = assay: Induction of apoptosis in human MDA-MB-231 cells assessed as viable cells at 2 uM after 24 hrs by Annexin V-FITC/propidium iodide-staining based FACS analysis (reference value: 89.5 %); format: functional; conditions: MDA-MB-231, 24 h, read-out: Activity
MDA-MB-231 [15] = assay: Induction of apoptosis in human MDA-MB-231 cells assessed as late apoptotic cells at 2 uM after 24 hrs by Annexin V-FITC/propidium iodide-staining based FACS analysis (reference value: 3.6 %); format: functional
MDA-MB-231 [16] = assay: Induction of apoptosis in human MDA-MB-231 cells assessed as necrotic cells at 2 uM after 24 hrs by Annexin V-FITC/propidium iodide-staining based FACS analysis (reference value: 2.8 %); format: functional
[17] = Cytotoxicity against […] cells assessed as growth inhibition at 50 uM after 48 hrs by MTT assay relative to control; format: functional; conditions: Mus musculus, 4T1, 48 h; read-out: GI
How it was run: (§2)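 Cells grown in DMEM or MEM with 10% FBS at 37 °C, 5% CO2. Seeded at 1×10^4 cells/well, incubated 48 h, then exposed to compound for 48 h with vehicle control. MTT (5 mg/mL stock) added for 4 h; formazan dissolved in DMSO, absorbance read at 570 nm. Preliminary screen at 50 µM. Compounds giving >50% inhibition were tested for dose-response curves; IC50 derived by linear regression of % inhibition versus concentration. Mean of three independent experiments in triplicate.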

[18] = Cytotoxicity against human MCF7 cells assessed as growth inhibition at 50 uM after 48 hrs by MTT assay relative to control; format: functional; conditions: MCF7, 48 h, read-out: GI; how it was run: as §2

## CC(C)n1c(/C=C2/C(=O)Nc3ccc(Br)cc32)nc2ccccc21
[1]
  Activity: 21.8%
[2]
  selectivity ratio: 8
MDA-MB-231 [3]
  inhibition: Active
[4]
  Activity: 57.2%
[5]
  Activity: 17.7%
MDA-MB-231 [6]
  Activity: Active
MDA-MB-231 [7]
  Activity: Active
MDA-MB-231 [8]
  Activity: Dose-dependent effect
MDA-MB-231 [9]
  Activity: 38.5%
MDA-MB-231 [10]
  Activity: Dose-dependent effect
MDA-MB-231 [11]
  Activity: Dose-dependent effect
MDA-MB-231 [12]
  Activity: 8.6%
MDA-MB-231 [13]
  Activity: 3.4%
MDA-MB-231 [14]
  viability at 2 µM: 73.6%
MDA-MB-231 [15]
  Activity: 4.4%
MDA-MB-231 [16]
  Activity: 3.3%
[17]
  inhibition of growth at 50 µM: > 50%
[18]
  inhibition of growth at 50 µM: > 50%
